Measured values reported in ChEMBL document CHEMBL1123867, “Anticonvulsant O-alkyl sulfamates. 2,3:4,5-Bis-O-(1-methylethylidene)-beta-D-fructopyranose sulfamate and related compounds” (1987).
Activity calls are given as the source filed them. The rule behind the calls is not given here.

Assays:
Mus musculus [1] = experiment: Anticonvulsant activity following p.o. administration by standard maximal electroshock test in mice.; assay type: functional; conditions: po
Procedure, shortened: (§1)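 Supramaximal electroshock: 50-mA current (60 Hz, 0.20 s) via corneal electrodes induced hind-limb tonic extension; inhibition of this component scored as activity. Mice dosed ip and/or po in aqueous solution or suspension (ca. 0.1% Tween 80, distilled water). Tested at 30, 60, 120 and 240 min (sometimes 45 min); ten mice per time point.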

Mus musculus [2] = experiment: Anticonvulsant activity by using a standard maximal electroshock test (MES) in mice, by intraperitoneal administration of the compound; assay type: functional; conditions: ip; procedure, shortened: as §1
Mus musculus [3] = experiment: Anticonvulsant activity by using a standard maximal electroshock test (MES) in mice, by 100 mg/kg intraperitoneal administration of the compound; i =inactive; assay type: functional, organism-based; parameters: dose 100 mg/kg; procedure, shortened: as §1
Mus musculus [4] = experiment: Anticonvulsant activity by using a standard maximal electroshock test (MES) in mice, by 100 mg/kg intraperitoneal administration of the compound; I=inactive, 0-10% block; assay type: functional, organism-based; parameters: dose 100 mg/kg; procedure, shortened: as §1
Mus musculus [5] = experiment: Percentage block of the hind-limb tonic-extensor seizure was determined after application of an electric shock to mice for 240 min followed by 100 mg/kg intraperitoneal dose; assay type: functional; procedure, shortened: as §1
Mus musculus [6] = experiment: Anticonvulsant activity by using a standard maximal electroshock test (MES) in mice, by 200 mg/kg peroral administration of the compound; I=inactive, 0-10% block; assay type: functional, organism-based; parameters: dose 200 mg/kg; procedure, shortened: as §1
Mus musculus [7] = experiment: Percentage block of the hind-limb tonic-extensor seizure was determined after application of an electric shock to mice for 30 min followed by 100 mg/kg intraperitoneal dose; assay type: functional; procedure, shortened: as §1
Mus musculus [8] = experiment: Percentage block of the hind-limb tonic-extensor seizure was determined after application of an electric shock to mice for 240 min followed by 200 mg/kg peroral dose; assay type: functional; conditions: route oral; procedure, shortened: as §1
Mus musculus [9] = experiment: Percentage block of the hind-limb tonic-extensor seizure was determined after application of an electric shock to mice for 120 min followed by 200 mg/kg peroral dose; assay type: functional; conditions: route oral; procedure, shortened: as §1
Mus musculus [10] = experiment: Percentage block of the hind-limb tonic-extensor seizure was determined after application of an electric shock to mice for 30 min followed by 200 mg/kg peroral dose; assay type: functional; conditions: route oral; procedure, shortened: as §1
Mus musculus [11] = experiment: Percentage block of the hind-limb tonic-extensor seizure was determined after application of an electric shock to mice for 60 min followed by 200 mg/kg peroral dose; assay type: functional; conditions: route oral
Procedure, shortened: (§2)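 Mouse MES test: supramaximal seizure from a 50-mA current (60 Hz, 0.20-s) through corneal electrodes. […] Ten mice per time point. Compound given in aqueous solution or in suspension in ca. 0.1% Tween 80 and distilled water. Free food and water except during testing.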

Mus musculus [12] = experiment: Percentage block of the hind-limb tonic-extensor seizure was determined after application of an electric shock to mice for 60 min followed by 100 mg/kg intraperitoneal dose; assay type: functional; procedure, shortened: as §1
Mus musculus [13] = experiment: Percentage block of the hind-limb tonic-extensor seizure was determined after application of an electric shock to mice for 120 min followed by 100 mg/kg intraperitoneal dose; assay type: functional; procedure, shortened: as §1
Mus musculus [14] = experiment: Anticonvulsant activity by using a standard maximal electroshock test (MES) in mice, by 400 mg/kg peroral administration of the compound; I=inactive, 0-10% block; assay type: functional, organism-based; parameters: dose 400 mg/kg; procedure, shortened: as §1
Mus musculus [15] = experiment: Anticonvulsant activity by using a standard maximal electroshock test (MES) in mice, by 200 mg/kg intraperitoneal administration of the compound; I=inactive, 0-10% block; assay type: functional, organism-based; parameters: dose 200 mg/kg; procedure, shortened: as §1
Mus musculus [16] = experiment: Percentage block of the hind-limb tonic-extensor seizure was determined after application of an electric shock to mice for 60 min followed by 200 mg/kg intraperitoneal dose; assay type: functional; procedure, shortened: as §2
Mus musculus [17] = experiment: Anticonvulsant activity by using a standard maximal electroshock test (MES) in mice, by 100 mg/kg intraperitoneal administration; i= Inactive; assay type: functional, organism-based; parameters: dose 100 mg/kg; procedure, shortened: as §1
Mus musculus [18] = experiment: Percentage block of the hind-limb tonic-extensor seizure was determined after application of an electric shock to mice for 240 min followed by 400 mg/kg peroral dose; assay type: functional; conditions: route oral; procedure, shortened: as §1
Mus musculus [19] = experiment: Percentage block of the hind-limb tonic-extensor seizure was determined after application of an electric shock to mice for 30 min followed by 200 mg/kg intraperitoneal dose; assay type: functional; procedure, shortened: as §1
Mus musculus [20] = experiment: Percentage block of the hind-limb tonic-extensor seizure was determined after application of an electric shock to mice for 120 min followed by 200 mg/kg intraperitoneal dose; assay type: functional; procedure, shortened: as §1
Mus musculus [21] = experiment: Percentage block of the hind-limb tonic-extensor seizure was determined after application of an electric shock to mice for 60 min followed by 400 mg/kg peroral dose; assay type: functional; conditions: route oral; procedure, shortened: as §2
Mus musculus [22] = experiment: Percentage block of the hind-limb tonic-extensor seizure was determined after application of an electric shock to mice for 240 min followed by 200 mg/kg intraperitoneal dose; assay type: functional; procedure, shortened: as §1
Mus musculus [23] = experiment: Percentage block of the hind-limb tonic-extensor seizure was determined after application of an electric shock to mice for 120 min followed by 400 mg/kg peroral dose; assay type: functional; conditions: route oral; procedure, shortened: as §1
Mus musculus [24] = experiment: Percentage block of the hind-limb tonic-extensor seizure was determined after application of an electric shock to mice for 30 min followed by 400 mg/kg peroral dose; assay type: functional; conditions: route oral; procedure, shortened: as §1
Mus musculus [25] = experiment: Percentage block of the hind-limb tonic-extensor seizure was determined after application of an electric shock to mice for 30 min followed by 100 mg/kg peroral dose; assay type: functional; conditions: route oral; procedure, shortened: as §1
Mus musculus [26] = experiment: Percentage block of the hind-limb tonic-extensor seizure was determined after application of an electric shock to mice for 120 min followed by 100 mg/kg peroral dose; assay type: functional; conditions: route oral; procedure, shortened: as §1
Mus musculus [27] = experiment: Percentage block of the hind-limb tonic-extensor seizure was determined after application of an electric shock to mice for 30 min followed by 50 mg/kg intraperitoneal dose; assay type: functional; procedure, shortened: as §1
Mus musculus [28] = experiment: Percentage block of the hind-limb tonic-extensor seizure was determined after application of an electric shock to mice for 120 min followed by 50 mg/kg intraperitoneal dose; assay type: functional; procedure, shortened: as §1
Mus musculus [29] = experiment: Percentage block of the hind-limb tonic-extensor seizure was determined after application of an electric shock to mice for 60 min followed by 100 mg/kg peroral dose; assay type: functional; conditions: route oral; procedure, shortened: as §2
Mus musculus [30] = experiment: Percentage block of the hind-limb tonic-extensor seizure was determined after application of an electric shock to mice for 240 min followed by 100 mg/kg peroral dose; assay type: functional; conditions: route oral; procedure, shortened: as §1
Mus musculus [31] = experiment: Percentage block of the hind-limb tonic-extensor seizure was determined after application of an electric shock to mice for 240 min followed by 50 mg/kg intraperitoneal dose; assay type: functional; procedure, shortened: as §1
Mus musculus [32] = experiment: Percentage block of the hind-limb tonic-extensor seizure was determined after application of an electric shock to mice for 60 min followed by 50 mg/kg intraperitoneal dose; assay type: functional; procedure, shortened: as §2

SMILES	ED50 (Mus musculus [1])	ED50 (Mus musculus [2])	Block (Mus musculus [5])	Block (Mus musculus [7])	Block (Mus musculus [8])	Block (Mus musculus [9])	Block (Mus musculus [10])	Block (Mus musculus [11])	Block (Mus musculus [12])	further results
NS(=O)(=O)OCC1CCCCO1 (stereo unspecified)	154 mg/kg	195 mg/kg								
NS(=O)(=O)OCC1(O)OC[C@@H](O)[C@@H](O)C1O (stereo partly specified)										ED50 (Mus musculus [3]): inactive
CC1(C)OC2[C@H](O)[C@H](O)CO[C@@]2(COS(N)(=O)=O)O1 (stereo partly specified)			0%	0%	0%	0%	0%	0%	0%	ED50 (Mus musculus [4]): inactive; ED50 (Mus musculus [6]): inactive
COC1(COS(N)(=O)=O)OC(CO)[C@@H](O)C1O (stereo partly specified)										ED50 (Mus musculus [3]): inactive
NS(=O)(=O)OCC(c1ccccc1)c1ccccc1	147 mg/kg		0%	0%	100%	80%	80%	70%	0%	ED50 (Mus musculus [4]): inactive; Block (Mus musculus [13]): 0%
NS(=O)(=O)OCCc1ccccc1 [SULFAMIC ACID PHENETHYL ESTER]	~100 mg/kg	~50 mg/kg	20%	90%	80%	100%	70%	100%	100%	Block (Mus musculus [13]): 70%
CC1(C)OC2C3OC(C)(C)O[C@]3(CO)OC[C@H]2O1 (stereo partly specified)										ED50 (Mus musculus [14]): inactive; ED50 (Mus musculus [15]): inactive; Block (Mus musculus [16]): 0%; ED50 (Mus musculus [17]): inactive; Block (Mus musculus [18]): 0%; Block (Mus musculus [19]): 0%; Block (Mus musculus [20]): 0%; Block (Mus musculus [21]): 0%; Block (Mus musculus [22]): 0%; Block (Mus musculus [23]): 0%; Block (Mus musculus [24]): 0%
NS(=O)(=O)OCC1CCc2ccccc2C1 (stereo unspecified)	82 mg/kg	56 mg/kg								Block (Mus musculus [25]): 80%; Block (Mus musculus [26]): 80%; Block (Mus musculus [27]): 30%; Block (Mus musculus [28]): 0%; Block (Mus musculus [29]): 80%; Block (Mus musculus [30]): 30%; Block (Mus musculus [31]): 0%; Block (Mus musculus [32]): 50%
CC1(C)OC[C@@H]2O[C@@]3(COS(N)(=O)=O)OC(C)(C)OC3[C@@H]2O1 (stereo partly specified)	150 mg/kg	100 mg/kg	0%	30%	50%	70%	70%	80%	50%	Block (Mus musculus [13]): 20%
CCCCCCCCCC1(C)OCC(COS(N)(=O)=O)O1 (stereo unspecified)	> 200 mg/kg	319 mg/kg								
CC1(C)O[C@@H]2[C@H](O1)[C@H]1OC(C)(C)OC1O[C@@H]2COS(N)(=O)=O (stereo partly specified)	> 200 mg/kg	175 mg/kg								Block (Mus musculus [16]): 40%; Block (Mus musculus [18]): 80%; Block (Mus musculus [19]): 20%; Block (Mus musculus [20]): 50%; Block (Mus musculus [21]): 80%; Block (Mus musculus [22]): 30%; Block (Mus musculus [23]): 90%; Block (Mus musculus [24]): 50%
